Compound activity as filed in PubChem BioAssay.
The list is not random: actives were taken first. Their share in the collection is about 1.9%.
PLC-beta3 inh: inhibitors of human phospholipase C beta3; Purified PLC-beta3, fluorogenic substrate, fluorescence; inhibition, % at 12.2 µM; hit rate 0.18% among 370,000; AID 720704;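 note: 0% = median of compound wells on plate and 100% = full blocker control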
HGIII-sPLA2 inh: Inhibits HGIII-sPLA2 liposome hydrolysis, primary screen; QFRET BODIPY PC-A2 liposome hydrolysis, fluorescence; inhibition, % at 12.2 µM; hit rate 0.56% among 370,000; Q9NZ20; AID 743126;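 active = inhibition above mean plus 3 SD of compounds lying within the high and low control bounds, cut at about 19% in these data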;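 note: 0% = median of test compound wells and 100% = no enzyme DMSO wells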
Target sequence (Q9NZ20 whole entry, looked up): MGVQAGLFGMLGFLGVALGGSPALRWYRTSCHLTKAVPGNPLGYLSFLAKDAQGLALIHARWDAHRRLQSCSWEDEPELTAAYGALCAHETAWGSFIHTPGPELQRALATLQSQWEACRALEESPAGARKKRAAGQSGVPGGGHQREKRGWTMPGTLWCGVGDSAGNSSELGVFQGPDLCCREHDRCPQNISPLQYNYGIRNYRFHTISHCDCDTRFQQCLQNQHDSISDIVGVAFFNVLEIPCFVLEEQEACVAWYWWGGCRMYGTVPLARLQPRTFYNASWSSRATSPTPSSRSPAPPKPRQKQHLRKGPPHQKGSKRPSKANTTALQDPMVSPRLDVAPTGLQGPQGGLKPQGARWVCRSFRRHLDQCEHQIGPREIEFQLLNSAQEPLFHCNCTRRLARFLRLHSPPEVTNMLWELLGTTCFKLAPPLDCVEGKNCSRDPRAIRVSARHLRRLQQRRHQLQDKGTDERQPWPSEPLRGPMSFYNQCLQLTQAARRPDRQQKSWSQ
PLC-gamma1 inh: PLC-gamma1 (human) inhibition, primary screen. purified PLC-gamma1, fluorogenic substrate, fluorescence. inhibition, % at 12.2 µM. hit rate 0.84% among 370,000. P19174; in the data active = inhibition above about 9.5%
TbMetRS inhib: Trypanosoma brucei MetRS inhibition | purified T. brucei MetRS, ATP depletion, Kinase-Glo luminescence | inhibition, % at 11.9 µM | hit rate 0.4% among 360,000 | AID 624268;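 active = inhibition above a per-plate cutoff of the control wells' mean inhibition plus 3 SD, cut at about 5.5% in these data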;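 note: 0% = DMSO wells median and 100% = median of wells with control inhibitor compound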
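Test system – parasite MetRS enzyme · Reagent – substrates ATP, L-methionine and bulk Escherichia coli tRNA · Doses – 11.9 µM compound single dose, 0.9% DMSO · Times – 15 min enzyme-compound preincubation, 2 h reaction, 10 min detection, 25 °C · Signal – Kinase-Glo luminescence, ATP depletion format · Controls – DMSO-only wells as low control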
PLCgamma1 ctr: inhibits human PLC-gamma1 in PLC-beta3 counter-screen; purified PLC-gamma1, fluorogenic substrate, fluorescence; inhibition, % at 12.3 µM; hit rate 3.1% among 3,300; shares compounds with PLC-gamma1 inh; in the data active = inhibition above about 9.5%
PLCb3 confirm: confirmation of human PLC-beta3 inhibitors | shares compounds with PLC-gamma1 inh | AID 743261 | purified PLC-beta3, fluorogenic substrate fluorescence | inhibition, % at 12.3 µM | hit rate 1% among 3,300
* = called active by the depositor; x = no result shown. Cut-off read from the data, not from the text of the source, unless noted: active = inhibition above about 11%; inactive = the rest.

SMILES	PLC-beta3 inh	HGIII-sPLA2 inh	PLC-gamma1 inh	TbMetRS inhib	PLCgamma1 ctr	PLCb3 confirm
COC(=O)Cn1nc(-c2cccc(OC)c2)c2ccccc21	-1	-4	4	x	x	x
CCN(CC)CC(O)COc1ccccc1C(=O)CCc1ccccc1 (stereo not given)	2	-2	1	1	x	x
C=CCN1[C@H](Cc2ccccc2)COc2cccc(N3CCCC3)c2S1(=O)=O	-2	6	-1	x	x	x
Cc1nn(-c2ccccc2)c2sc(C(=O)NC3CCCC3)cc12	-3	-3	-3	x	x	x
O=C(Cn1nc(-c2ccccc2)c2ccccc21)Oc1ccccc1	2	5	13*	x	-4	-3
CCCN1CCS(=O)(=O)N(Cc2cn(Cc3ccc(OC)cc3)nn2)C(C(=O)OC)C1 (stereo not given)	-2	3	-3	x	x	x
O=C(COC(=O)COc1ccccc1[N+](=O)[O-])NCc1ccc2c(c1)OCO2	8	-8	13*	0	-5	0
CCOc1ccccc1Nc1nc(N)nc(CN(C)C2CCCCC2)n1	12*	1	6	0	9	5
CCCCN(CC)C(=O)CSc1nc2ccccc2c(=O)n1CC1COc2ccccc2O1 (stereo not given)	-2	0	-4	0	x	x
CCCCNC(=O)C[C@H]1C[C@@]2(C(=O)OC)C(=C[C@H](C3CCCC3)O[C@@H]2C)N(Cc2ccco2)C1=O	6	-6	-2	x	x	x
CCOc1ccc(C(=O)c2ccc([N+](=O)[O-])cc2Cl)cc1	1	12	8	-1	x	x
Cc1ccc2c(c1)N(CCCC(=O)NCc1cccs1)C(=O)CO2	2	1	-5	x	x	x
CC(C)(C)c1ccc(OC(=O)c2ccc3snnc3c2)cc1	2	-5	10*	0	0	4
CC1(C)CC2(OC2c2ccccc2)C(=O)c2ccccc21 (stereo not given)	-3	0	1	0	x	x
CCOc1cc(/C=N/NC(=O)C(=O)N/N=C/c2ccc(O)c(OCC)c2)ccc1O	-25	8	-14	0	x	x
CCCCOCCCNC(=O)C[C@@H]1C(=O)N(CCc2ccc(Cl)cc2)C2=CCCCC[C@]21C(=O)OC	1	-17	-1	x	x	x
CCOc1ccc(N(CC(=O)NCCc2ccccc2)C(=O)c2csnn2)cc1	-6	14	11*	0	3	0
O=C(c1cc2cccc([N+](=O)[O-])c2oc1=O)N1CCOCC1	-5	17	12*	0	-6	0
CCOc1ccccc1C(=O)NCC(=O)NCCc1ccc(S(N)(=O)=O)cc1	2	10	10.0*	-1	-6	-1
O=C1NC(Cc2ccccc2)c2nc3cc(F)ccc3c(=O)n2-c2ccccc21 (stereo not given)	-1	4	11*	x	-5	-5
CN1C(=O)[C@@](O)(c2cn(C)c3ccccc23)c2cc(F)ccc21	12*	1	3	0	-6	-3
CCCCCCC12Cc3cc(OC)c(OC)cc3C(O1)C1=C(O2)C(C)(C)CCC1=O (stereo not given)	-7	-17	-6	x	x	x
COc1ccc(N2C(=O)C3C4C=CC(c5ccccc5)(C3C2=O)C2C(=O)N(c3ccc(OC)cc3)C(=O)C42)cc1 (stereo not given)	0	-25	-2	-1	x	x
CC12CCC(O)CC1=CCC1C2CCC2(C)C1CCC21CCC(=O)O1 (stereo not given)	-1	-3	0	-1	x	x
Oc1cc(O)cc(C=Cc2ccc(O)c(O)c2)c1	-425	-4	-300	x	x	x
SMILES	PLC-beta3 inh	HGIII-sPLA2 inh	PLC-gamma1 inh	TbMetRS inhib	PLCgamma1 ctr	PLCb3 confirm
COc1cccc(C(=O)Nc2ccc(-n3nncc3C(C)(C)C)cc2)c1	12*	-11	9	0	-151	4
Cc1ccc2nc3n(c(=O)c2c1)-c1ccccc1C(=O)NC3Cc1ccc(O)cc1 (stereo not given)	5	-12	10*	x	-6	-7
CN(C)C(CNc1ccc([N+](=O)[O-])cc1C#N)c1ccccc1 (stereo not given)	-6	1	1	-1	x	x
O=C(CS(=O)c1ccc(F)cc1)Nc1ccccc1Cl (stereo not given)	2	4	10.0*	0	6	-5
O=C1OC[C@H]2CCCC[C@@H](CO)ON12	2	12	9.6*	-1	0	0
COc1ccc(N(CC(=O)NCCc2ccccc2)C(=O)c2csnn2)cc1	-3	6	3	1	x	x
O=C(NCC(c1ccccc1)c1ccccc1)[C@H](Cc1ccccc1)NC1(C(=O)NC2CCCCC2)CCOCC1	3	10	14*	x	2	5
Cc1ccc(C(C(=O)NC2CCCCC2)N(CC2CCCO2)C(=O)CNC(=O)c2ccco2)cc1 (stereo not given)	4	2	10.0*	0	-4	-4
COc1ccc(C(=O)Nn2c(SCc3cccc([N+](=O)[O-])c3)nc3ccccc3c2=O)cc1	1	-13	1	0	x	x
O=C(CNCc1ccccc1Cl)Nc1ccc2c(c1)OCCO2	-10	-2	0	3	x	x
Cc1ccnc(SCc2cc(=O)c(OC(=O)c3ccc(C#N)cc3)co2)n1	-2	14	-1	x	x	x
CC(=O)c1ccc(OCC(C)C)c(CC(C(N)=O)C(N)=O)c1	12*	1	7	0	-6	1
CC(C)C(OC(=O)c1cc2c(s1)CCCCC2)C(=O)NC(N)=O (stereo not given)	3	18	18*	0	-4	-3
COc1ccc(NC(=S)Nc2cc(-c3ccccc3)[nH]n2)cc1Cl	12*	14	12*	0	-1	-3
CCOc1ccc(NS(=O)(=O)c2ccc(OCC(=O)NCc3ccncc3)cc2)cc1	-6	0	1	1	x	x
CCOc1ccccc1Nc1nc(N)nc(CSc2nccc(C)n2)n1	0	-3	-2	0	x	x
C=CCN1[C@@H](C)COc2cc(N3CCSCC3)ccc2S1(=O)=O	-2	5	0	x	x	x
C[C@H]1[C@H](c2ccccc2)OC(O)([C@H](Cc2ccccc2)NC(=O)OC(C)(C)C)CN1C (stereo not given in full)	-22	-5	2	x	x	x
O=C(CS(=O)c1cccc(C(F)(F)F)c1)Nc1ccccc1Cl (stereo not given)	-51	-2	3	0	x	x
Cc1cc(C)n(CC(=O)NNC(=O)C2CC(=O)N(Cc3ccccc3Cl)C2)n1 (stereo not given)	0	-1	12*	0	-4	1
CCOC(=O)C1(C)CCN1C(=O)c1ccc(-c2ccccc2)cc1 (stereo not given)	1	-2	-1	0	x	x
O=C(NC(=S)Nc1ccc(NC(=O)c2cccs2)cc1)c1ccco1	15*	4	7	-1	0	5
CCNC(=S)N/N=C/c1ccc(OCC(=O)Nc2ccc(OC)cc2)c(OC)c1	17*	-4	16*	0	5	-1
